High-throughput results from PubChem BioAssay.
Only some compounds are listed: those with a hit (about 4% of all), similar ones and a draw of the others.
NTR1 ag: activates human neurotensin receptor 1; P30989; NTR1-U2OS beta-arrestin-GFP spot imaging, agonist mode; activation, % at 20 µM; 0.17% of 330,000 active;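 active means activation at or above 40% of the spot to cytoplasm intensity ratio, with at least 20 cells analyzed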;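 further: 0% = DMSO without peptide and 100% = 100 nM NTR1 peptide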
OX1R antag-1: blocks the human orexin 1 receptor. O43613. OX1R-expressing cells, FRET antagonist read-out. inhibition, % at 6.6 µM. 1.8% of 330,000 active; in the data active means inhibition mostly above about 38%, no sharp cut-off; inactive means mostly below about 40%;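 further: 0% = agonist challenge alone and 100% = reference antagonist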
OX1R antag-2: human HCRTR1 antagonism | O43613 | CHO/OX1R cells, Fluo-8 calcium fluorescence, orexin A | inhibition, % at 5 µM | 0.43% of 330,000 active | AID 434989;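 active means inhibition above its plate's threshold, mean inhibition of all tested compounds on the plate plus 3 SD, cut at about 37% in these data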;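 further: 0% = orexin A challenge wells and 100% = SB-334867-A antagonist wells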
CHO parental Ca: signal in parental CHO cells, OX1R antagonist counter-screen; parental CHO-K1, ATP-induced calcium, Fluo-8 fluorescence; inhibition, % at 5.6 µM; 0.63% of 330,000 active;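 active means inhibition above that plate's mean sample inhibition plus 3 SD, cut at about 26% in these data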;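 further: 0% = ATP-challenged DMSO wells and 100% = DMSO wells without ATP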
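Test system: untransfected parental CHO cell line; also added: ATP stimulus; dosing: 5.6 µM, single dose; signal: calcium-sensitive Fluo-8 fluorescence; measure: percent inhibition of ATP-evoked calcium rise, normalized to controls; benchmarks: low control ATP plus DMSO, high control DMSO only; replication: one well per compound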
TAAR1 antagonist: antagonists of human TAAR1; CHO RD-HGA16 TAAR1, Fluo-8 calcium fluorescence, antagonist; inhibition, % at 3 µM; 1.5% of 360,000 active;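 active means inhibition above a per-plate cutoff, the mean inhibition of test compounds on that plate plus 3 SD, cut at about 49% in these data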;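 further: 0% = DMSO plus EC80 beta-PEA response and 100% = DMSO alone without agonist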
Target sequence (Q96RJ0 whole entry, looked up): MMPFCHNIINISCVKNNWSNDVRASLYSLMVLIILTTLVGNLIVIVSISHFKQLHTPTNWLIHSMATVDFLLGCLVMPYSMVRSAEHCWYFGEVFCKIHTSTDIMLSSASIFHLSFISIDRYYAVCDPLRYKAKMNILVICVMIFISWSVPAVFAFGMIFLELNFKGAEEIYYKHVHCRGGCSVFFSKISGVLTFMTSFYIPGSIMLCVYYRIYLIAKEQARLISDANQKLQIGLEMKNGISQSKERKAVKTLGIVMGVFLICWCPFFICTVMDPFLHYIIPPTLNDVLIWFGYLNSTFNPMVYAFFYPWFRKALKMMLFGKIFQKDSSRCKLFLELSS
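System: RD-HGA16 CHO cells with stable hTAAR1 and Gα16 | Probe or stimulus: EC80 β-phenethylamine stimulus | Dosing: 3 µM, single point | Times: Dye loading 75 min at 37 °C, then 30 min room temperature | Measured by: Fluo-8 calcium-sensitive fluorescence | Read-out basis: % inhibition of agonist calcium response | Replicates: n of 1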
TAAR1 agonist: human TAAR1 agonism; Q96RJ0; CHO RD-HGA16 TAAR1, Fluo-8 calcium fluorescence; vehicle wells 0%, saturating PEA agonist 100%; activation, % at 3 µM; 0.99% of 360,000 active; AID 624467;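 active means activation above the mean activation of all test compounds in the run plus 3 SD, cut at about 38% in these data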
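Test system: RD-HGA16 (CHO) cells co-expressing Gα16 and hTAAR1 | Doses: Single dose, 3 µM | Schedule: 17-24 h seeding, 75 min 37 °C dye, 30 min RT | Evaluation: % activation from peak over basal fluorescence ratio, DMSO-to-PEA scaled | Technique: Kinetic Fluo-8 calcium fluorescence | Benchmarks: Low control DMSO, high control PEA (EC100)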
* = called active by the depositor; x = no result given.

SMILES | NTR1 ag | OX1R antag-1 | OX1R antag-2 | CHO parental Ca | TAAR1 antagonist | TAAR1 agonist
CCc1noc2cc(-c3ccccc3)n(C)c(=O)c12 | x | x | x | x | -26 | 2
COc1ccc(CN(C)C(=O)C(Cc2ccccc2)NC(=O)c2ccccc2)cc1F (stereo not drawn) | 1 | x | x | x | 73* | 14
N#Cc1nc(COc2ccccc2)oc1N1CCCC1 | 1 | 31 | -16 | -11 | -10 | 4
COc1ccc(NC(=O)Nc2nc(C(N)Cc3ccc(C(F)(F)F)cc3)cs2)cc1 (stereo not drawn) | x | x | x | x | 50* | 40*
CCc1c(C#N)c(SCCC(=O)Nc2cccc(OC)c2)nc2c1C(=O)CC(C)(C)C2 | 5 | 22 | 17 | 16 | 58* | 17
COC(=O)c1cc2c(c3c4cc(F)ccc4n(S(=O)(=O)c4ccc(OC)cc4)c13)C(=O)N(C)C2 | x | x | x | x | 14 | -1
O=C1c2ccccc2-c2onc3ccc(Oc4ccccc4)c1c23 | -1 | 15 | -9 | 1 | 67* | 43*
CCOC(=O)CC(NC(=O)Cn1nnc(-c2ccccc2Cl)n1)c1ccc(OC)cc1 (stereo not drawn) | -1 | 10 | -10 | -18 | -3 | 46*
Cc1c(C(=O)Nc2ccncc2)sc2nc(-c3ccccc3)cn12 | -2 | 37* | -6 | 13 | 58* | 13
COc1cccc(NC(=O)CNC(C)CCC(C)C)c1 (stereo not drawn) | -1 | 14 | -3 | -7 | 4 | 38*
O=C(c1ccc([N+](=O)[O-])s1)N1CCN(c2ccccn2)CC1 | -1 | 46* | -5 | 1 | 6 | 0
Cc1cccc(-n2c(C)cc(/C=C3\C(=N)N4N=C(CC(C)C)SC4=NC3=O)c2C)c1 | 3 | 12 | -2 | -15 | 9 | 2
COc1cc(NC(=O)c2cccc3c(-c4cnn(C)c4)coc23)cc(OC)c1OC | x | x | x | x | 54* | 15
Cc1sc2ncnc(N3CCC(C(=O)Nc4cc(C(F)(F)F)ccc4OCC(F)(F)F)CC3)c2c1C | x | x | x | x | 7 | 0
CCCC[n+]1ccn(C2=C([O-])c3ccccc3C(=O)/C2=N\S(=O)(=O)c2ccc(Br)cc2)c1 | -1 | 20 | -21 | -15 | -15 | 2
Cc1onc(-c2c(Cl)cccc2Cl)c1CO/N=C(\C#N)c1c(Cl)cccc1Cl | 0 | 18 | -25 | 1 | 49* | 3
Cc1nn(CC(=O)N2CCCCCC2)c(=O)c2cc3occc3n12 | 0 | 1 | -21 | -4 | 1 | 1
COC(CNC(=O)C1CCCCC1C(=O)O)OC (stereo not drawn) | -1 | 20 | -16 | -8 | -4 | 1
COc1ccc(O)c(/C=N/n2c(-c3ccco3)csc2=Nc2cccnc2)c1 | 11 | 16 | -13 | -22 | 49* | 4
COc1ccc(CCNC2=CC(=O)N(c3ccc(F)cc3)C2=O)cc1 | 1 | 21 | -8 | 39* | -11 | 22
CCc1ccccc1NC(=O)c1cc(-c2cccc(O)c2)on1 | 0 | 14 | -5 | -9 | 8 | 7
CC(=O)Nc1ccc(NC(=O)C(C)OC(=O)CCCOc2ccc(Cl)cc2C)cc1 (stereo not drawn) | -1 | 53* | 0 | -22 | 20 | 2
O=c1c2ccccc2oc2cc(C#CC3(O)CCCCC3)ccc12 | 9 | 61* | -20 | -34 | 28 | 31
O=S1(=O)CCC(N(N=Cc2ccco2)c2ccccc2)C1 (stereo not drawn) | x | x | x | x | -13 | 2
OCC1CCCCN1CC(O)COC(c1ccc(F)cc1)c1ccc(F)cc1 (stereo not drawn) | -1 | 7 | -21 | -17 | -16 | 1
SMILES | NTR1 ag | OX1R antag-1 | OX1R antag-2 | CHO parental Ca | TAAR1 antagonist | TAAR1 agonist
CN(C(=O)c1cccnc1)c1nc(-c2ccccc2)cs1 | 1 | 13 | 13 | 51* | -3 | 6
Cc1cc(C)cc(OCC(=O)OCC(=O)c2ccc3c(c2)NC(=O)CO3)c1 | 0 | 24 | 7 | 38* | 17 | 19
CC(=O)N1CCc2[nH]c3ccccc3c2C1 | -1 | -1 | 6 | 2 | 4 | 2
O=C(O)CC1(CC(=O)Nc2cc(C(F)(F)F)cc(C(F)(F)F)c2)CCCCC1 | 1 | 42* | 2 | -2 | -30 | 2
CCOC(=O)CCn1cnc2ccc([N+](=O)[O-])cc2c1=O | 3 | 36 | -12 | -5 | -21 | 5
O=C1c2cccc(OCC(=O)N3CCCc4ccccc43)c2CCN1Cc1ccc(F)cc1 | 16 | 31 | -6 | -14 | 56* | 17
Cc1cc(C)c(NC(=O)CNC(=O)c2cc(C3CC3)nc3c2cnn3C(C)C)c(C)c1 | x | x | x | x | -2 | 5
CCN1C(=O)S/C(=C/c2ccc(Sc3nc4ccccc4[nH]3)o2)C1=O | 10 | 43 | 14 | -13 | 24 | 10
COc1ccccc1CNC(=O)CN(c1ccc(C)cc1)S(=O)(=O)c1c(C)n[nH]c1C | -1 | 19 | -14 | -18 | 35 | 12
COc1ccc(NC(=O)CSc2n[nH]c(-c3ccncc3)n2)cc1Cl | 0 | 12 | -12 | -2 | -9 | 12
O=C(Cc1cccs1)NNC(=O)c1ccccc1Cl | 0 | -3 | -1 | -1 | 15 | 2
CCc1ccccc1N(C)S(=O)(=O)c1ccc2[nH]cc(C(=O)N3CCc4ccccc43)c(=O)c2c1 | 0 | 3 | -14 | -11 | 57* | 9
Cc1ccccc1C(=O)NC1CCCCN(C)C1=O (stereo not drawn) | x | x | x | x | 0 | 1
CCOC(=O)c1cc2c(=O)n3ccccc3nc2n(CCCOC)c1=NC(C)=O | 2 | 51* | -14 | -4 | 11 | 1
CC(NC(=O)Nc1ccc([N+](=O)[O-])cc1)C(c1cccs1)N1CCCC1 (stereo not drawn) | -1 | 15 | -21 | -17 | -2 | 48*
N#Cc1nc(-c2ccc(Cl)cc2)oc1NCc1ccco1 | -2 | 28 | 10 | 44* | 12 | 1
CCOC(=O)N[C@@H](Cc1cccnc1)C(=O)N1CCC[C@H]1C(=O)NC1CCCC1 | x | x | x | x | -12 | 3
CCN(c1cccc(C(F)(F)F)c1)S(=O)(=O)c1ccc2c(c1)CCN2C(=O)C1CC1 | 3 | 23 | 17 | 65* | 61* | 6
Cc1cc(Br)cc(/C=N/NC(=O)c2ccc3c(c2)OCO3)c1O | 8 | 64* | -7 | -11 | 22 | 3
CCOC(=O)C1=C(CSc2nc3ccccc3s2)NC(=O)NC1c1ccc(OC)cc1 (stereo not drawn) | 4 | 31 | -15 | -18 | -10 | 9
O=C(COc1ccccc1)Nc1cc(NC(=O)COc2ccccc2)cc(C(=O)O)c1 | 0 | -4 | -11 | 2 | -7 | 2
O=C(N/N=C/c1sc(N2CCOCC2)nc1-c1ccccc1)c1ccc(O)cc1 | 0 | 16 | -7 | -14 | 22 | 2
C#CCNC(=O)C1=C[C@H](c2cn(C(C)=O)c3ccccc23)C[C@H](OCc2ccc(CO)cc2)O1 | 0 | 21 | 5 | -9 | 49* | 44*
c1ccc2c(c1)ncn2CCCCOc1ccc2c(c1)CCC2 | 0 | 19 | -7 | 37* | 33 | 7
C#CCOCCOCCOCCNc1nc(N2CCN(C(=O)CCCCCCCCCCNC(=O)[C@H]([C@@H](C)CC)n3cc(CCCCN=C(N)N)nn3)CC2)nc(N2CCN(C(=O)CCCCCCCCCCNC(=O)[C@H](CO)n3cc(CCCCCN)nn3)CC2)n1 | 2 | -18 | -19 | 5 | x | x
